Source: ChEMBL document CHEMBL5260822, “Structure-based design and synthesis of 2,4-diaminopyrimidines as EGFR L858R/T790M selective inhibitors for NSCLC” (Eur J Med Chem, 2017)
Activity calls are given as the source filed them. No cut-off for these calls is given here.

Legend:
[1] = Cmax in Sprague-Dawley rat at 10 mg/kg, po and measured after 24 hrs by LC-MS/MS analysis; type: ADME, organism-based; parameters: dose 10 mg/kg, time 24 hrs, route po; details: in vivo
Method in brief: (§1)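 Male Sprague–Dawley rats (190–220 g) dosed by oral gavage at 10 mg/kg in 5% DMSO / 95% HP-β-CD aqueous solution (20%); iv reference arm at 1 mg/kg. Blood sampled at 0.25, 0.5, 1, 2, 4, 6, 8 and 24 h, centrifuged (8000 × g, 6 min), and plasma quantified by LC–MS/MS.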

[2] = Toxicity in BALB/c nude mouse xenografted with human NCI-H1975 cells harboring EGFR L858R/T790M mutant assessed as morphological changes in heart at 15 to 30 mg/kg, po for 18 days by hematoxylin and eosin staining based microscopic analysis; type: organism-based; details: in vivo, 432 h, dose 15-30 mg/kg, time 18 day
Method in brief: (§2)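 H1975 subcutaneous xenografts were grown in female BALB/cA nu/nu mice (n = 6 per group), dosed at 15 or 30 mg/kg/day for 18 days or with vehicle. At the end the mice were sacrificed. Heart, kidney and liver were harvested, processed and stained with hematoxylin and eosin for routine histological examination.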

[3] = Clearance in Sprague-Dawley rat at 1 mg/kg, iv and measured after 24 hrs by LC-MS/MS analysis; type: ADME, organism-based; details: in vivo
[4] = target: Tyrosine-protein kinase BTK (Homo sapiens) (UniProt Q06187); test: Inhibition of BTK (unknown origin) at 1000 nM by DiscoverX KINOMEscan assay
Tyrosine-protein kinase BTK (Homo sapiens), sequence (Q06187 whole entry): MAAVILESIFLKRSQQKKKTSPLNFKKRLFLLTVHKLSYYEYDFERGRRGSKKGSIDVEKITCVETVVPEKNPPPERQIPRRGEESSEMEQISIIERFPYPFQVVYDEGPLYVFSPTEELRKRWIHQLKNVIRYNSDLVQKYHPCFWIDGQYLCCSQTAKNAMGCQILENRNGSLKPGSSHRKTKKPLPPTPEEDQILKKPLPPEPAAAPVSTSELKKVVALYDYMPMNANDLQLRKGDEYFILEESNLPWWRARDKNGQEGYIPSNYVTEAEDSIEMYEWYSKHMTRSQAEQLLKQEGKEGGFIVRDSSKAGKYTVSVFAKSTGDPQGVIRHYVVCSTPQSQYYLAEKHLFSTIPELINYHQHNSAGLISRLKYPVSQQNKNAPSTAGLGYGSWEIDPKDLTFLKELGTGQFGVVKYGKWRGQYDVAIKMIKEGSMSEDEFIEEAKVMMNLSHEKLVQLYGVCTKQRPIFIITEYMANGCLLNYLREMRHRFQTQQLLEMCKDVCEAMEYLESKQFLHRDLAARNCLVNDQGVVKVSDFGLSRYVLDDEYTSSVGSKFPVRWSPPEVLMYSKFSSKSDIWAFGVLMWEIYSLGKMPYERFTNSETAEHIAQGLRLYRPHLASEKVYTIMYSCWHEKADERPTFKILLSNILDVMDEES

[5] = system: NCI-H1975; test: Inhibition of Akt signalling in EGF-stimulated human NCI-H1975 cells harboring EGFR L858R/T790M double mutant assessed as […] at 0.1 to 100 nM and measured after 2 hrs by Western blot analysis; type: cell-based; details: dose 0.1-100 nM
[6] = Half life in Sprague-Dawley rat at 1 mg/kg, iv and measured after 24 hrs by LC-MS/MS analysis; type: ADME, organism-based; details: in vivo
[7] = Oral bioavailability in Sprague-Dawley rat at 10 mg/kg and measured after 24 hrs by LC-MS/MS analysis; type: ADME, organism-based; details: in vivo; method in brief: as §1
[8] = Toxicity in BALB/c nude mouse xenografted with human NCI-H1975 cells harboring EGFR L858R/T790M mutant assessed as body weight loss at 15 to 30 mg/kg, po for 18 days; type: organism-based; details: in vivo, 432 h, dose 15-30 mg/kg, time 18 day
Method in brief: (§3)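 Female BALB/cA nu/nu mice were given 1 × 10^6 H1975 cells in 0.1 mL PBS subcutaneously in the right flank. At an average tumour volume of 100 mm3 (about 18 days post-implantation) they were randomised, n = 6 per group. Groups received 15 or 30 mg/kg/day for 18 consecutive days or vehicle. Mice were kept at constant room temperature, 12/12-h light/dark, with standard diet and water ad lib.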

[9] = target: T1, Epidermal growth factor receptor (Homo sapiens, UniProt P00533); test: Inhibition of EGFR phosphorylation in EGF-stimulated human A-431 cells harboring wild type EGFR at 100 nM and measured after 2 hrs by Western blot analysis; type: cell-based
T1 sequence (P00533 whole entry): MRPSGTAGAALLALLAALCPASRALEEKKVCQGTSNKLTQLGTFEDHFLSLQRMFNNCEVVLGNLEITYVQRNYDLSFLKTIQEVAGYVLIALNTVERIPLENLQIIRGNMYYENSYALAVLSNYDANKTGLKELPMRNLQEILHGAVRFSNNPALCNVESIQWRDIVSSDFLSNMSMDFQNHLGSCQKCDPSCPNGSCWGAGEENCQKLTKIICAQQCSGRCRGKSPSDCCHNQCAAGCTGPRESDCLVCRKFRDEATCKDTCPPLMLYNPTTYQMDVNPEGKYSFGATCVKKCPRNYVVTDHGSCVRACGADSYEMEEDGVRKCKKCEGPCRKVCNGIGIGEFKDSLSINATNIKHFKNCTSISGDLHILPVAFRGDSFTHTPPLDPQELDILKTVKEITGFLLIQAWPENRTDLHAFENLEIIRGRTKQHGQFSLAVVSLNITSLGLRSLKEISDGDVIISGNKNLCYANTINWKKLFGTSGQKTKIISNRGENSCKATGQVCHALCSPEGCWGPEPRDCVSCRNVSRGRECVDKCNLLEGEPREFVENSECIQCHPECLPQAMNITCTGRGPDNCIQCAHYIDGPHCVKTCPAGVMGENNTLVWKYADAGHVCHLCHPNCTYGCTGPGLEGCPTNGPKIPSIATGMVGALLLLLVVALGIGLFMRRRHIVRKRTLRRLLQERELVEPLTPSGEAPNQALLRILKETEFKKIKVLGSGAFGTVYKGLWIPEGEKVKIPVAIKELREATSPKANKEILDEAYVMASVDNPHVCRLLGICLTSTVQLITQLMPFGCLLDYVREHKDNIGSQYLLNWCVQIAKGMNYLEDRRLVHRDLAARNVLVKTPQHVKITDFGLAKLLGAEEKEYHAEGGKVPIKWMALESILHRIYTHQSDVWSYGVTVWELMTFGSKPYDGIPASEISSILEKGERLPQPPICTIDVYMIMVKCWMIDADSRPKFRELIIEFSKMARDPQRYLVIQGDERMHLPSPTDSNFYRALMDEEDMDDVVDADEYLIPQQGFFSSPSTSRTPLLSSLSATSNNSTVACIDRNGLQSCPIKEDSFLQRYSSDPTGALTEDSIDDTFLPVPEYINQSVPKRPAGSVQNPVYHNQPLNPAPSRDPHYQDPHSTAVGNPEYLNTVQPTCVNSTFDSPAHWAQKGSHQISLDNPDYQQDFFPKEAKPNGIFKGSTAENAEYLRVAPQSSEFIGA
Method in brief: (§4)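 Cells treated with compound for 2 h, then stimulated with EGF for 15 min and lysed. Lysates cleared at 12,000 × g (10 min, 4 °C), protein measured by Bradford assay, and equal amounts run on 8% SDS-PAGE and blotted to nitrocellulose. Probed for p-EGFR (Y1068), EGFR, p-ERK (T202/Y204), ERK, with tubulin or GAPDH as loading controls.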

[10] = Toxicity in BALB/c nude mouse xenografted with human NCI-H1975 cells harboring EGFR L858R/T790M mutant assessed as morphological changes in liver at 15 to 30 mg/kg, po for 18 days by hematoxylin and eosin staining based microscopic analysis; type: organism-based; details: in vivo, 432 h, dose 15-30 mg/kg, time 18 day; method in brief: as §2
[11] = system: NCI-H1975; test: Antitumor activity against human NCI-H1975 cells harboring EGFR L858R/T790M mutant xenografted in BALB/c nude mouse assessed as tumor growth inhibition at 15 mg/kg, po for 18 days; type: functional; details: NCI-H1975, 432 h, time 18 day, read-out: TGI
Method in brief: (§5)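 H1975 cells (1 × 10^6 in 0.1 mL PBS) injected subcutaneously into the right flank of female nude mice. At mean tumor volume of about 100 mm3 (roughly 18 days), mice randomized, n = 6 per group, and dosed once daily for 18 days against a vehicle group. Tumor volume (0.5 × L × W²) measured every 2–3 days; tumors weighed at sacrifice. Data given as mean ± SEM.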

[12] = target: Insulin receptor (Homo sapiens) (UniProt P06213); test: Inhibition of INSR (unknown origin) at 1000 nM by DiscoverX KINOMEscan assay
[13] = system: Epidermal growth factor receptor (Homo sapiens), P00533 [L858R,T790M]; details: NCI-H1975, dose 10.0 nM, time 2.0 hrs
Epidermal growth factor receptor (Homo sapiens), P00533 [L858R,T790M], sequence (P00533 whole entry T790M/L858R, looked up): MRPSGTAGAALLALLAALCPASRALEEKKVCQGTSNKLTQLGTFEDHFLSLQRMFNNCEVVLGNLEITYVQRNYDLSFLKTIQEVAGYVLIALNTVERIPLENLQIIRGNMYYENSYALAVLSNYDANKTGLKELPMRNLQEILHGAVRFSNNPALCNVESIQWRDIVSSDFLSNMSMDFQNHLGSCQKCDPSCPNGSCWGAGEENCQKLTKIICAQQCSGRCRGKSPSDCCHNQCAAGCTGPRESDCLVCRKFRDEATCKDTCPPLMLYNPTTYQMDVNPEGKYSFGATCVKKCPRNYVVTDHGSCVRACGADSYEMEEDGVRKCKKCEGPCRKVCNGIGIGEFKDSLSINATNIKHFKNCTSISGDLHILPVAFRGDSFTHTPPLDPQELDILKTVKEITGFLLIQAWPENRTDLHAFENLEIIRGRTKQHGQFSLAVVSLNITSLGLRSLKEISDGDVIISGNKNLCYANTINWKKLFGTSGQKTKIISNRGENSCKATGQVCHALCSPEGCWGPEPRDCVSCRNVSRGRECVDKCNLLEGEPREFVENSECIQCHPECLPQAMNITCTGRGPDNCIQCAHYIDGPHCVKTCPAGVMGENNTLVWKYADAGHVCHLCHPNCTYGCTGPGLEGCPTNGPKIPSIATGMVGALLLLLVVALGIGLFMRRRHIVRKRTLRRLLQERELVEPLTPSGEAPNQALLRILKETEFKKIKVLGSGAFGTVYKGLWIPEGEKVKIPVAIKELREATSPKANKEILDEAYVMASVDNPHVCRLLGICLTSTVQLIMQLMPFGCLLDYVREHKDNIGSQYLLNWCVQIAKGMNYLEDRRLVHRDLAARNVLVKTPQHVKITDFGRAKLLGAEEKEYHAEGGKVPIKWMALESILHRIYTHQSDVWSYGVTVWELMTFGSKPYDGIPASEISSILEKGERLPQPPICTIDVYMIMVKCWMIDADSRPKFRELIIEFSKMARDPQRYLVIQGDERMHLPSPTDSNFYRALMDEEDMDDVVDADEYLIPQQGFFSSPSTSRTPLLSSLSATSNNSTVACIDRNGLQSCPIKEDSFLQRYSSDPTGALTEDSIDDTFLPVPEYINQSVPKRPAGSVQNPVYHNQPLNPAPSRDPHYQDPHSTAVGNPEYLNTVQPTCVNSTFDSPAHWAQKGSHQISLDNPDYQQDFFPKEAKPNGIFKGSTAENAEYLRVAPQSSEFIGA

[14] = system: NCI-H1975; test: Antitumor activity against human NCI-H1975 cells harboring EGFR L858R/T790M mutant xenografted in BALB/c nude mouse assessed as tumor growth inhibition at 30 mg/kg, po for 18 days; type: functional; details: NCI-H1975, 432 h, time 18 day, read-out: TGI; method in brief: as §5
[15] = AUC (0 to infinity) in Sprague-Dawley rat at 1 mg/kg, iv and measured after 24 hrs by LC-MS/MS analysis; type: ADME, organism-based; parameters: time 24 hrs, dose 1 mg/kg, route iv; details: in vivo
[16] = system: A-431; test: Antiproliferative activity against human A-431 cells harboring wild type EGFR assessed as inhibition of cell proliferation incubated for 72 hrs by sulforhodamine B colorimetric assay; type: functional, cell-based; details: A-431, 72 h
[17] = Cmax in Sprague-Dawley rat at 1 mg/kg, iv and measured after 24 hrs by LC-MS/MS analysis; type: ADME, organism-based; parameters: dose 1 mg/kg, time 24 hrs, route iv; details: in vivo
[18] = Half life in Sprague-Dawley rat at 10 mg/kg, po and measured after 24 hrs by LC-MS/MS analysis; type: ADME, organism-based; details: in vivo; method in brief: as §1
[19] = target: Epidermal growth factor receptor (Homo sapiens, UniProt P00533, L858R/T790M); test: Inhibition of EGFR L858R/T790M mutant (unknown origin) expressed in baculovirus expression system by ELISA
[20] = system: Epidermal growth factor receptor (Homo sapiens), P00533 [L858R,T790M]; test: In vivo inhibition of EGFR in BALB/c nude mouse xenografted with human NCI-H1975 cells harboring EGFR L858R/T790M mutant assessed as decrease in phosphorylated-EGFR level at 15 to 30 mg/kg, po for 18 days by western blot analysis; type: functional, organism-based; details: dose 15-30 mg/kg, time 18.0 day
[21] = Volume of distribution at steady state in Sprague-Dawley rat at 1 mg/kg, iv and measured after 24 hrs by LC-MS/MS analysis; type: ADME, organism-based; details: in vivo, read-out: Vdss
[22] = AUC (0 to infinity) in Sprague-Dawley rat at 10 mg/kg, po and measured after 24 hrs by LC-MS/MS analysis; type: ADME, organism-based; parameters: dose 10 mg/kg, time 24 hrs, route po; details: in vivo; method in brief: as §1
[23] = target: Focal adhesion kinase 1 (Homo sapiens) (UniProt Q05397); test: Inhibition of FAK (unknown origin) at 1000 nM by DiscoverX KINOMEscan assay
[24] = system: NCI-H1975; test: Antitumor activity against human NCI-H1975 cells harboring EGFR L858R/T790M mutant xenografted in BALB/c nude mouse assessed as tumor cell proliferation at 15 to 30 mg/kg, po for 18 days by Ki-67 staining based immunohistochemical analysis; type: functional, organism-based; details: dose 15-30 mg/kg, time 18.0 day
Method in brief: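 H1975 xenograft tumors from nude mice (n = 6/group, daily dosing 18 days) were harvested, fixed in 10% formalin, paraffin-embedded and cut into 5 µm sections. Sections deparaffinized and incubated with primary anti-Ki-67 antibody at room temperature; immunoreactivity visualized with DAB.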

[25] = Toxicity in BALB/c nude mouse xenografted with human NCI-H1975 cells harboring EGFR L858R/T790M mutant assessed as morphological changes in kidney at 15 to 30 mg/kg, po for 18 days by hematoxylin and eosin staining based microscopic analysis; type: organism-based; details: in vivo, 432 h, dose 15-30 mg/kg, time 18 day; method in brief: as §2
[26] = target: T1, Epidermal growth factor receptor; test: Inhibition of wild type EGFR (unknown origin) expressed in baculovirus expression system by ELISA
[27] = target: Tyrosine-protein kinase JAK2 (Homo sapiens) (UniProt O60674); test: Inhibition of JAK2 (unknown origin) at 1000 nM by DiscoverX KINOMEscan assay
Tyrosine-protein kinase JAK2 (Homo sapiens), sequence (O60674 whole entry): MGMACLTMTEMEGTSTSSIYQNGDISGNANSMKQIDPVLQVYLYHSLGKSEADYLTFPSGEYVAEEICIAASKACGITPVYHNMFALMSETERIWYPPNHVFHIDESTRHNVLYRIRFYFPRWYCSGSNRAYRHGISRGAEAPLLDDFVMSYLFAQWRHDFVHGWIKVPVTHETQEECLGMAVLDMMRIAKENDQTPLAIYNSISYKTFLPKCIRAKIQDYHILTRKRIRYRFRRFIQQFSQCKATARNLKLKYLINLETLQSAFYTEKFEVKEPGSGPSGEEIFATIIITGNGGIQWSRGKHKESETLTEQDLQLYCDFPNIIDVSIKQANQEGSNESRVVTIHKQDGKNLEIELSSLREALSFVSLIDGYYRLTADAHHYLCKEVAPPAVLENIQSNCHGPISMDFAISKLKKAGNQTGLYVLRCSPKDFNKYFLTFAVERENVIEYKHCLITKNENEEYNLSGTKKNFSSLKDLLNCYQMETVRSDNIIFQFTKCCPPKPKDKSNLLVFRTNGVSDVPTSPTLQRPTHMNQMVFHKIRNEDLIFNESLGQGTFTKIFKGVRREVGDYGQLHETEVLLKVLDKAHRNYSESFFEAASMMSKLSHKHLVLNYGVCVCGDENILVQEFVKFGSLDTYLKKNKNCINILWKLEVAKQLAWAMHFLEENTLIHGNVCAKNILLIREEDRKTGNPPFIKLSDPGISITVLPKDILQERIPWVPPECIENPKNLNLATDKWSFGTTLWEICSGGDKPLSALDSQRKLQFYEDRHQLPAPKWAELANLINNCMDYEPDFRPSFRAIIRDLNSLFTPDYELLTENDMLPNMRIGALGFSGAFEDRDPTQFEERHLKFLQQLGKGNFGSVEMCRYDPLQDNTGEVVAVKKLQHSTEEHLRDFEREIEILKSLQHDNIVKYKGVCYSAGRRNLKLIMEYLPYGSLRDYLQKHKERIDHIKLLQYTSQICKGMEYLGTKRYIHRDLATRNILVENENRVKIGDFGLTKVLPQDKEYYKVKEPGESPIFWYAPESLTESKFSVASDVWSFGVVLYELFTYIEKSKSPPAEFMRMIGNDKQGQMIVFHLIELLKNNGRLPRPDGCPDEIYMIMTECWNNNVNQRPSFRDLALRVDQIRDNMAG

[28] = system: NCI-H1975; test: Antiproliferative activity against human NCI-H1975 cells harboring EGFR L858R/T790M double mutant assessed as inhibition of cell proliferation incubated for 72 hrs by sulforhodamine B colorimetric assay; type: functional, cell-based; details: NCI-H1975, 72 h
[29] = system: Epidermal growth factor receptor (Homo sapiens), P00533 [L858R,T790M]; test: Inhibition of EGFR phosphorylation in EGF-stimulated human NCI-H1975 cells harboring EGFR L858R/T790M double mutant at 0.1 to 100 nM and measured after 2 hrs by Western blot analysis; type: cell-based; details: dose 0.1-100 nM; method in brief: as §4
[30] = Toxicity in BALB/c nude mouse xenografted with human NCI-H1975 cells harboring EGFR L858R/T790M mutant assessed as mortality at 15 to 30 mg/kg, po for 18 days; type: organism-based; details: in vivo, 432 h, dose 15-30 mg/kg, time 18 day; method in brief: as §3
[31] = system: NCI-H1975; test: Inhibition of Erk signalling in EGF-stimulated human NCI-H1975 cells harboring EGFR L858R/T790M double mutant assessed as decrease in p-ERK level at 0.1 to 100 nM and measured after 2 hrs by Western blot analysis; type: cell-based; details: dose 0.1-100 nM; method in brief: as §4

C=CC(=O)Nc1cc(Nc2ncc(Br)c(Nc3ccc4c(c3)CCC4)n2)c(OC)cc1N1CCN(C)CC1
Cmax [1]: 452 ng/mL
Activity [2]: Non-Toxic
clearance [3]: 15.9 mL/min/kg
inhibition [4]: Active
inhibition [5]: Dose-Dependent Effect
half-life [6]: 5.17 h
F [7]: 35.58%
Activity [8]: Non-Toxic
inhibition [9]: inactive
Activity [10]: Non-Toxic
inhibition in vivo at 15 mg/kg [11]: 61%
inhibition [12]: Active
inhibition [13]: Active
inhibition in vivo at 30 mg/kg [14]: 77%
AUC [15]: 1052 ng·h/mL
IC50 [16]: 2600 nM
Cmax [17]: 407 ng/mL
half-life [18]: 3.54 h
IC50 [19]: 3.2 nM
inhibition [20]: Active
Vd [21]: 4.83 L/kg
AUC [22]: 35.58 ng·h/mL
inhibition [23]: Active
Activity [24]: Active
Activity [25]: Non-Toxic
IC50 [26]: 203 nM
inhibition [27]: Active
IC50 [28]: 276 nM
inhibition [29]: Dose-Dependent Effect
Activity [30]: Non-Toxic
inhibition [31]: Dose-Dependent Effect
